Assay outcomes deposited in PubChem BioAssay by several laboratories.
Compounds with a hit are over-represented: about 2.4% of the library has one in this group of screens.
ANO1 block – inhibitors of mouse TMEM16A calcium-activated chloride channel | Q8BHY3 | HEK293 TMEM16A/YFP iodide influx fluorescence, ionomycin | normalized B-score (activity score, 25-100; higher = stronger inhibition) at 10 µM | hit rate 1.2% among 310,000;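 active = ratio plate-corrected score three or more library SD toward inhibition, starting fluorescence score within five deviations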;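 also: score derived from kinetic fluorescence span divided by baseline fluorescence per well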
ANO1 activ – activators or potentiators of mouse TMEM16A chloride channel; B-score at 10 µM; Q8BHY3; hit rate 0.3% among 340,000; HEK293 TMEM16A/YFP-H148Q/I152L, iodide quench fluorescence; hits give low values;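 active = fluorescence-ratio B-score plate-corrected deviation score at least 3 library SD below zero, with starting fluorescence score within 5 deviations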;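 also: channel opened by trigger with iodide after compound preincubation; score built on the fluorescence ratio of max minus min over baseline; more negative score means more quench and so TMEM16A activation or potentiation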
UBC13 polyUb – blocks human UBC13 polyubiquitin chain formation; P61088; hit rate 0.47% among 330,000; AID 485273; inhibition, % at 20 µM; TR-FRET; in the data active = inhibition above about 45%, passing the limit was not always enough
DNA FID counter – displaces DNA intercalator in HCV helicase counter-screen. hit rate 0.17% among 290,000. inhibition, % at 7.9 µM. DNA fluorescent intercalator displacement, fluorescence. AID 1845; in the data active = inhibition above about 37%;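 also: higher means more ethidium bromide displaced from hairpin DNA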
Apaf1 inhib – blocks human Apaf-1 apoptosome activity | O14727 | reconstituted apoptosome caspase-3 activity, DEVD-Rh110 fluorescence | inhibition, % at 20 µM | hit rate 0.71% among 330,000; active = inhibition of at least 40% at 20 µM
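System: Apoptosome proteins | Medium: Hepes pH 7.5 with detergent and BSA | Also added: Cytochrome c trigger plus (Z-DEVD)2-Rh110 caspase-3 substrate | Incubation: 30 min compound preincubation, 50 min activation, room temperature | Detection: Rhodamine 110 fluorescence at Ex 480/Em 540 nm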
Apaf-1 inh conf – confirmation of Apaf-1 inhibitors; shares compounds with Apaf1 inhib; reconstituted apoptosome, caspase-3 DEVD-Rh110 fluorescence; inhibition, % at 20 µM; hit rate 25% among 1,800;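 active = mean inhibition of at least 40% at 20 µM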
Rh110 quench – Rh110 signal interference in Apaf-1 inhibitor counter-screen | shares compounds with Apaf1 inhib | Rh110 fluorescence interference, quenched caspase reaction | activation (fluorescence interference), % at 20 µM | 1,800 tested, under 10 active | AID 504615;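 active = signal rise of 40% or more at 20 µM, treated as a fluorescence artifact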
Fluor interf inh – shows fluorescence interference in the Apaf-1 inhibitor assay format; shares compounds with Apaf1 inhib; fluorescence interference counterscreen, Apaf-1 assay format; IC50, µM; 460 tested, under 10 active; AID 588538; call rule not given here
Hits are given with their value; i = inactive; nt = no result shown.

SMILES	ANO1 block	ANO1 activ	UBC13 polyUb	DNA FID counter	Apaf1 inhib	Apaf-1 inh conf	Rh110 quench	others
COCCNC(=O)c1c(N)n(-c2ccccc2)c2nc3ccccc3nc12	i	i	i	i	81.3	i	i
Cc1cc(C)c2nc(N(CCN(C)C)C(=O)c3ccc(S(=O)(=O)N(C)CC4CCCO4)cc3)sc2c1 (stereo not drawn)	i	i	i	i	48.7	i	i
O=C1CCC(=O)N1CCC(c1ccc(F)cc1)c1ccco1 (stereo not drawn)	i	i	i	i	i	nt	nt
O=C(N/N=C/c1ccc(-c2ccccc2[N+](=O)[O-])o1)c1cccnc1	i	i	i	i	78.8	42.8	i	Fluor interf inh=i
CC(=O)c1cccc(NC(=O)CSc2ccc(-c3ccco3)nn2)c1	i	i	i	i	45	i	i
CC1=CC(=C(C#N)c2nc3ccccc3s2)C=C(C)N1c1ccc(F)cc1	i	i	i	i	44.6	i	i
C#CCOCCOCCOCCNc1nc(N2CCOCC2)nc(N2CCN(C(=O)[C@H](CCCN=C(N)N)n3cc(C(N)[C@@H](C)CC)nn3)CC2)n1 (stereo partly drawn)	nt	i	i	nt	i	nt	nt
Cc1ccc(C(=O)c2c(C)oc3c2C(=O)C(=O)c2ccccc2-3)cc1	25	-18	i	i	88	73	i	Fluor interf inh=i
Cc1nnc(SCc2nc3scc(-c4ccccc4)c3c(=O)[nH]2)s1	i	i	i	i	i	nt	nt
Cc1c(C(=O)NC(=S)Nc2ccc(N3CCOCC3)cc2)cccc1[N+](=O)[O-]	i	i	i	i	i	nt	nt
COc1cc(OC)c2c(-c3ccccc3)cc(=O)oc2c1C(CCN1CCCC(C)C1)c1ccc2c(c1)OCO2 (stereo not drawn)	i	i	i	nt	56	i	i
O=C(CSc1nnc(-c2ccc(F)cc2)n1CC1CCCO1)NCc1ccco1 (stereo not drawn)	i	i	i	i	53.6	i	i
N#CCCN(C(=O)COC(=O)CNC(=O)C12CC3CC(CC(C3)C1)C2)c1ccccc1	i	i	i	nt	i	nt	nt
Cc1ccc(OCC(O)Cn2c(NCCc3ccccc3)nc3c2c(=O)[nH]c(=O)n3C)cc1 (stereo not drawn)	i	i	i	i	i	nt	nt
CCc1ccc(NC(=O)CSc2ccc(-c3ccco3)nn2)cc1	i	i	i	i	i	nt	nt
Cc1cc(C)c(C(N)=O)c(Nc2cccc3ccccc23)n1	i	i	i	i	96.2	i	i
COC(=O)c1c(N)n(-c2ccc(NC(C)=O)cc2)c2nc3ccccc3nc12	i	i	i	i	48.8	i	i
CSc1ncc(Cl)c(C(=O)Nc2cccc(C)c2)n1	i	i	i	i	i	nt	nt
Cc1ccc(-n2nc3c(N4CCC(C(=O)N5CCC(C(N)=O)CC5)CC4)nnc(C)c3c2C)cc1	i	i	i	i	i	nt	nt
O=C(COc1ccccc1)N1CCN=C1SCc1cccnc1	i	i	i	i	i	nt	nt
CCC(=Nc1ccc(N)cc1)C1=C(O)C(C(=O)OC)C(C)(C)CC1=O (stereo not drawn)	i	i	i	i	61.5	i	i
Cc1ccc(-c2c3c(nc4sc(C(N)=O)c(N)c24)CCC3)cc1	i	i	i	i	i	nt	nt
CC(=O)c1ccc(OCc2cc(C(=O)N3CCCCCCC3)no2)cc1	i	i	i	i	i	nt	nt
CC1(C)Nc2ccc(O)cc2-c2c1ssc2=S	i	i	i	i	51.3	i	i
Cc1onc(-c2ccccc2Cl)c1C(=O)NCc1ccc2c(c1)cc(C)n2C	i	i	i	nt	53.1	i	i
SMILES	ANO1 block	ANO1 activ	UBC13 polyUb	DNA FID counter	Apaf1 inhib	Apaf-1 inh conf	Rh110 quench	others
CC(C)(C)C(=O)[C@@H]1[C@@H]2C(=O)N(C3CCCCC3)C(=O)[C@@H]2[C@H]2c3ccccc3C=CN12	i	i	i	i	64	60	i	Fluor interf inh=i
Cc1cc(C(=O)N/N=C/c2c(C)[nH]n(-c3ccccc3)c2=O)n[nH]1	i	i	i	i	76.7	80.1	i	Fluor interf inh=i
C#CCOCCOCCOCCNc1nc(N2CCN(C(=O)[C@H](CCCCN)n3cc(CC(C)O)nn3)CC2)nc(N2CCN(C(=O)[C@H](Cc3ccc(O)cc3)n3cc(CCO)nn3)CC2)n1 (stereo partly drawn)	nt	i	nt	nt	nt	nt	nt
COc1ccc(C2NCCc3c2[nH]c2ccccc32)cc1CN1CCc2cc(OC)c(OC)cc2C1C (stereo not drawn)	nt	i	nt	i	nt	nt	nt
CC1CCN(C2=C(NS(=O)(=O)c3ccc(Cl)cc3)C(=O)c3ccccc3C2=O)CC1	i	i	i	i	46.4	i	i
O=C(CSc1nc(=O)n2ccccc2n1)NCc1ccccc1Cl	i	i	i	nt	48.5	i	i
CCC(=O)c1ccc(OCCn2cnc3ccccc32)cc1	i	i	i	i	i	nt	nt
